Shown are actives, neighbours in structure and some others; about 3% of the full set was active somewhere.
NPR2 activator: GC-B (human) receptor activation; P20594; HEK293-GC-B cells, CNP EC30, cGMP TR-FRET; 0% at EC30 CNP, 100% saturating CNP; activation, % at 10 µM; 0.11% of 370,000 active; AID 1920062;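 active = activation at 10 µM reaching about 35% in either raw or pattern-adjusted values, limit read from the data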
Target sequence (P20594 whole entry, looked up): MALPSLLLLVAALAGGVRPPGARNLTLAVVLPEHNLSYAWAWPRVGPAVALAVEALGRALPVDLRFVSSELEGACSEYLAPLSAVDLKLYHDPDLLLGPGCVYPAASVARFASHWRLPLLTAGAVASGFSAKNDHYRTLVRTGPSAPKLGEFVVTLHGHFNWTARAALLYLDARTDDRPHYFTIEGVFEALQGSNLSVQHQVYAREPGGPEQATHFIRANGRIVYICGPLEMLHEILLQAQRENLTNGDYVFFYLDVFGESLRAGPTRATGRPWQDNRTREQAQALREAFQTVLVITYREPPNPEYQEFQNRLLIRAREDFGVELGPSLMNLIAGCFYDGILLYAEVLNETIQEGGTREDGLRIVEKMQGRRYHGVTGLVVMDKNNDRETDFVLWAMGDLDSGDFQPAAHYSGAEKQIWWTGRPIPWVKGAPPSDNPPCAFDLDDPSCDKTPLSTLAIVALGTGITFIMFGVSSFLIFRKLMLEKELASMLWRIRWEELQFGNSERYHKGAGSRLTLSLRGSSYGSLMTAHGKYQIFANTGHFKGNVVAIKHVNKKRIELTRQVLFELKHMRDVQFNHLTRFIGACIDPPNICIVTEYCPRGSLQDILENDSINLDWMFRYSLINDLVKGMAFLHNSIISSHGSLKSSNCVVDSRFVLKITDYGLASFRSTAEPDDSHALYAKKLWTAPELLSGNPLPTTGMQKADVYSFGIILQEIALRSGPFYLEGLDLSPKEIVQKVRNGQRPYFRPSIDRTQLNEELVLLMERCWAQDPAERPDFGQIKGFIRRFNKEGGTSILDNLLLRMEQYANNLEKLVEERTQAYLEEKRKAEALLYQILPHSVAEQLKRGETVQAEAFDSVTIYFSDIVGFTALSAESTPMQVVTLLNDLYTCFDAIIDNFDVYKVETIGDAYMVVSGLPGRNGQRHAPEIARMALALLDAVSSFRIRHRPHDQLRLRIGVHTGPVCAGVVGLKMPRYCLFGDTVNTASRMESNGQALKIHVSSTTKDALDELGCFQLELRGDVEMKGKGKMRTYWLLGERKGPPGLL
GC-A act: GC-A (human) enzyme activation. P16066. HEK293 GC-A cells, cGMP TR-FRET, EC30 ANP; 0% at EC30 ANP, 100% saturating ANP. activation, % at 10 µM. 0.14% of 370,000 active. AID 1671463; in the data active = activation above about 40%
Hep lipid drop: modulators of hepatic lipid droplet formation; AML12 mouse hepatocytes, oleate lipid droplets, BODIPY imaging; inhibition, % at 6.5 µM; 0.4% of 240,000 active; AID 1656;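 active = lipid droplet intensity inhibited by at least 50%, with more than 500 cells counted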
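Test system: AML12 mouse liver cells; schedule: overnight exposure; technique: high-content imaging of BODIPY-stained droplets and DAPI nuclei; read-out: % inhibition of corrected integrated BODIPY droplet signal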
GRIN3A LBD mod: NR3A (human) ligand-binding domain modulation; NR3A LBD differential scanning fluorimetry, Tm shift; 0% = protein alone, 100% = glycine-bound protein; 2.5% of 340,000 active; Tm shift relative to glycine control, % at 25 µM;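 active = melting temperature shift of at least 10% of the positive control shift, at one fixed dose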
JMJD2C inh: blocks human GASC-1 demethylase activity; Q9H3R0; GST-JMJD2C(1-420) H3K9me3 demethylation, DELFIA europium; inhibition, % at 2.35 µM; 0.069% of 330,000 active;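 active = more than half of a compound's replicate wells show inhibition beyond 50%, single wells judged on their own value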;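 note: signal counts dimethyl H3K9 product captured on neutravidin plate; 0% = median of DMSO wells and 100% = 0.3 times that DMSO median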
aDG glyco act: increases alpha dystroglycan glycosylation | Pro5-aDG cells, alpha-DG glycosylation AlphaScreen (IIH6); 0% Pro5, 100% B10-LARGE cell signal | activation, % at 10 µM | 0.22% of 360,000 active;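 active = activation of at least 8% versus controls, or a plate z-score of at least 8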;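 note: Pro5 are CHO cells carrying HIG-tagged alpha-DG that lacks glycosylation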
Active calls of the source: *; nt = no result given.

SMILES	NPR2 activator	GC-A act	Hep lipid drop	GRIN3A LBD mod	JMJD2C inh	aDG glyco act
CCC(Oc1ccccc1)C(=O)N(C)CC(=O)N(CC(C)C)c1c(N)n(CC(C)C)c(=O)[nH]c1=O (stereo unspecified)	1	3	nt	1	-7	0
Cc1cc(NC(=O)c2ccc(C)c([N+](=O)[O-])c2)no1	-2	-2	1	0	-17	0
Cc1cccc(-n2ncc3c2CCCC3NC(=O)CCc2cccnc2)c1C (stereo unspecified)	4	2	-17	1	4	0
O=[N+]([O-])c1ccc2nc(-c3ccc(Cl)cc3)[nH]c2c1	20	20	1	28*	11	1
c1cncc(-c2nc(NCc3ccc4c(c3)OCO4)c3ccccc3n2)c1	59*	53*	-13	-9	19	0
O=C(CCCc1ccccc1)Nc1ccc(Br)cc1F	nt	nt	1	-2	5	0
Cc1ccccc1OCc1nnc(SCC(=O)Nc2ccc3nc(SCC(=O)Nc4ccccc4)sc3c2)n1C	-2	-8	2	17*	2	0
Cc1c(C2Nc3ccccc3C(=O)N2O)cnn1C (stereo unspecified)	0	3	-21	611*	-5	0
Cc1cccc(C2(c3cccc(C)c3)CC2C(=O)Nc2ccc([N+](=O)[O-])cc2O)c1 (stereo unspecified)	-13	-11	-24	15*	0	0
COc1ccc(C(=O)Sc2nncc3ccccc23)cc1	1	2	-15	13*	-12	0
COc1cc(/C=N/NC(=S)NC2CC3CCC2C3)ccc1O (stereo unspecified)	-4	3	-37	-3	-10	0
CCC(CC)c1nnc(NC(=O)C23CC4CC(CC(NC(C)=O)(C4)C2)C3)s1	0	4	11	2	15	0
O=C(N/N=C/c1cc2c(cc1Br)OCO2)c1cc2ccccc2o1	12	3	2	13*	-1	2
O=c1c2ccccc2oc2ccc(-c3ccc4[nH]ccc4c3)cc12	1	2	nt	18*	-1	0
Cc1c(Cl)c([N+](=O)[O-])nn1CCCC(=O)Nc1cccc(Cl)c1Cl	-4	-6	10	-22	7	0
COc1ccc(Cl)cc1NC(=O)c1cc(-c2ccccc2O)n[nH]1	1	0	1	24*	-3	1
CCCc1c(C(=O)N/N=C/c2cccnc2)nnn1-c1nonc1N	6	2	-1	32*	-6	0
CCC[C@H]1[C@@H](NS(=O)(=O)c2ccccc2[N+](=O)[O-])CC[C@@]23CCCN2C(=O)CCC[C@@H]13	-11	-5	nt	nt	nt	nt
COc1ccc(CC(=O)Nc2cccc(SC)c2)cc1	5	3	-4	16*	-17	0
COc1ccc(OC[C@@H](O)CN2CCC(C(O)(c3ccccc3)c3ccccc3)CC2)cc1	-10	-16	nt	nt	nt	nt
CCOC(=O)[C@]12CCCCC/C=C\1N(CCc1ccc(Cl)cc1)C(=O)[C@H]2CC(=O)N1CCN(C(=O)c2ccco2)CC1	11	-4	nt	nt	nt	nt
CC(C)[C@H](NC(=O)c1cccs1)C(=O)N1CCC[C@H]1C(=O)NCc1ccccc1	-2	1	nt	nt	nt	nt
CCCCc1ccc(NC(=S)NCc2cccc(OC)c2)cc1	4	-3	-7	11*	4	1
COC(=O)[C@H](CC(C)C)NC(=O)Cn1cnc2c(OCc3ccccc3)ncnc21	4	7	nt	97*	nt	0
CCCCCn1ccc(=N)cc1	-4	4	nt	11*	-10	0
Cc1noc(C)c1C(=O)OC(C)C(=O)NC(C)c1ccc(Cl)cc1Cl (stereo unspecified)	-4	-5	nt	4	6	0
